An excerpt weighted towards active compounds, which were near 2.5% of everything screened.
TRPC4 act = opens the mouse TRPC4 cation channel; Q9QUQ5; HEK293 TRPC4beta/mu-opioid, Fluo4 calcium fluorescence; hits give high values; B-score at 10 µM; hit rate 0.49% among 310,000; AID 2237;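 active = B-score above 5 SD of library B-scores, and initial fluorescence ratio not above library mean plus 5 SD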;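 also: positive B-score marks a calcium rise read as TRPC4 activation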
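Assay system – TRPC4beta and mu-opioid receptor HEK293 stable cells · Measured by – Fluo4 fluorescence, kinetic · Schedule – dye loading 45 min room temperature, 110 s kinetic read · Read-out – B-scored integrated calcium fluorescence ratio · Controls – buffer and maximal DAMGO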
Pemphigus Ab inh = inhibitors of pemphigus antibody binding to human desmoglein-3; AID 588358; DSG3-coupled beads, scFv-anti-DSG3-GFP binding, flow cytometry; hits give low values; binding (percent of control), % at 10 µM; hit rate 0.48% among 310,000;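 active = binding more than 3 SD below its plate's average and above zero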;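 also: hits lower antibody fragment binding to DSG3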
Target sequence (P32926 whole entry, looked up, the tested form may be a part): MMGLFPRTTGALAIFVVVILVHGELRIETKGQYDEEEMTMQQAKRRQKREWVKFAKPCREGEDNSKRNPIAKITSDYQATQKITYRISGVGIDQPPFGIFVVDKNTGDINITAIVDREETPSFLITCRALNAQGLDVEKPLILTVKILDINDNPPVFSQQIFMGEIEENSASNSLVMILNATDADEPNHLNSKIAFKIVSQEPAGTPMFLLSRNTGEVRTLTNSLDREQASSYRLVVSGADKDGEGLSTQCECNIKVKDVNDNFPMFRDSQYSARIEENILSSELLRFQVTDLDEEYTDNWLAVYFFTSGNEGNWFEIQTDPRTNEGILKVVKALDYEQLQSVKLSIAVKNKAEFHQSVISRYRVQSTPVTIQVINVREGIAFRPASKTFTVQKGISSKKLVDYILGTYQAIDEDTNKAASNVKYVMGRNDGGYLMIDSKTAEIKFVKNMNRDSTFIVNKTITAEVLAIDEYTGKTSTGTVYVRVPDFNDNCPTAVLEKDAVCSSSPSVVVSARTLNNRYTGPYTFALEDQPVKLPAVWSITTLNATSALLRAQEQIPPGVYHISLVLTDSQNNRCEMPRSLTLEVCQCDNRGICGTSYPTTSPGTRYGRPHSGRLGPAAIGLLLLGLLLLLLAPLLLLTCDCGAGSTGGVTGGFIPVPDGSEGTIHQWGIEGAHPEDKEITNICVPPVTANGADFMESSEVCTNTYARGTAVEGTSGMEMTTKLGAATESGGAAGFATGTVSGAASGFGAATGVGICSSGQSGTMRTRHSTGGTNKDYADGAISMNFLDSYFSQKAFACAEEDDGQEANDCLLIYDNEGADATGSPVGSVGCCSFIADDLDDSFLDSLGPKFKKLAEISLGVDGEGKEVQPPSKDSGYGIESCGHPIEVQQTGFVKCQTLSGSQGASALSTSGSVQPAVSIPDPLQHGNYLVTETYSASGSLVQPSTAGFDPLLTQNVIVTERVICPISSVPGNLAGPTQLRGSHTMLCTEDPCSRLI
TRPC4 block = blocks the mouse TRPC4 cation channel | HEK293 TRPC4beta/mu-opioid, DAMGO-evoked Fluo4 calcium flux; hits give low values | hit rate 0.39% among 300,000 | B-score at 10 µM | AID 2247 | Q9QUQ5;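 active = B-score over 3 SD under the library average, no early fluorescence shift, positive overall ratio signal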
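Signal: kinetic Fluo4 fluorescence imaging of calcium influx. Material: stable TRPC4beta/mu-opioid receptor HEK293 cells. Probe or stimulus: DAMGO in two steps, submaximal then maximal.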
TRPC6 inhibitor = inhibitors of mouse TRPC6 channel. Q61143. HEK293-TRPC6, membrane potential dye, ACh-evoked depolarization; hits give low values. B-score at 10 µM. hit rate 1.1% among 310,000. AID 2553;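 active = B-score under library mean minus 3 SD, initial fluorescence not abnormally high, positive integrated signal ratio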;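 also: B-score derived from integrated fluorescence ratio over the kinetic read; more negative B-score means stronger inhibition of depolarization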
TRPC6 act = activates the mouse TRPC6 cation channel. HEK293-TRPC6 membrane potential dye fluorescence; hits give high values. B-score at 10 µM. hit rate 0.13% among 310,000;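 active = B-score of the integrated fluorescence ratio above library mean plus 3 SD, and starting fluorescence ratio within library mean plus 5 SD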;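 also: higher score means more depolarization so channel activation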
TRPC4 potent = allosterically enhances the mouse TRPC4 cation channel; Q9QUQ5; HEK293 TRPC4beta/mu-opioid, DAMGO EC20, Fluo-4 Ca2+ flux; hits give high values; B-score at 10 µM; hit rate 0.42% among 310,000; AID 2227;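 active = B-score of calcium response area above 5 SD of library B-scores, with initial fluorescence ratio within 5 SD of library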;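 also: B-score of integrated fluorescence ratio over time as area under calcium response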
TRPC4 spec 2 = mouse TRPC4 off-target activity of TRPC6 inhibitors, second screen. hit rate 42% among 920. HEK293 TRPC4/MOR, membrane potential dye fluorescence; channel activated by saturating DAMGO dose. shares compounds with TRPC6 inhibitor. inhibition, % at 10 µM;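 active = compounds whose fluorescence signal differed from control wells by over 3 SD, either direction, in both duplicate plates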
TRPC4 spec = tests whether TRPC6 inhibitors also affect mouse TRPC4; hit rate 61% among 920; activity change, negative = inhibition, % at 10 µM; shares compounds with TRPC6 inhibitor; HEK293 TRPC4/mu-opioid, membrane potential fluorescence;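 active = rise or fall in signal beyond 3 SD of buffer-only wells in both replicate plates, either sign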;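 also: integrated kinetic ratio of fluorescence range over baseline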
HEK293 MPD ctr 2-1 = second check of TRPC6 inhibitor effects in parental HEK293 cells; hit rate 31% among 920; parental HEK293 membrane potential dye fluorescence; maximal acetylcholine challenge after compound addition; signal change vs control, % at 10 µM; shares compounds with TRPC6 inhibitor; AID 2779;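 active = membrane potential signal moving either way by over 3 SD of the maximum-effect control, in both duplicate plates, meaning non-specific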
HEK293 MPD ctr-1 = counter-screen for TRPC6 inhibitors: effect in parental HEK293 cells. shares compounds with TRPC6 inhibitor. parental HEK293 membrane potential dye fluorescence. membrane potential signal change, % at 10 µM. hit rate 60% among 920. AID 2780;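 active = membrane potential signal shifting up or down by more than 3 SD of buffer-only wells, on both duplicate plates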
HEK293 MPD ctr-2 = parental HEK293 nonspecific activity of TRPC6 modulators | shares compounds with TRPC6 inhibitor | membrane potential dye fluorescence | membrane potential signal change, % at 10 µM | hit rate 51% among 2,400 | AID 488924;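 active = membrane potential signal moves up or down beyond 5 SD from buffer-only wells, on both duplicate plates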
HEK293 MPD ctr 2-2 = second check of TRPC6 modulator effects in parental HEK293 cells; shares compounds with TRPC6 inhibitor; membrane potential dye fluorescence; after compound, maximal acetylcholine stimulation; inhibition, % at 10 µM; hit rate 14% among 2,400; AID 488926;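 active = membrane potential signal drops by more than 5 SD from the mean control signal, in both duplicate plates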;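 also: plate controls were acetylcholine ECmax control wells for no effect and buffer only wells for full effect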
TRPC4 ctr mod = tests whether TRPC6 modulators also affect mouse TRPC4; shares compounds with TRPC6 inhibitor; HEK293 TRPC4/mu-opioid, membrane potential fluorescence; percent change from control (negative = decrease, positive = increase), % at 10 µM; hit rate 69% among 2,400; AID 488927;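 active = membrane potential signal moved up or down beyond 5 SD of buffer control wells, in both duplicate plates, actives on both sides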;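 also: plate controls were assay buffer wells for no effect and DAMGO maximal-effect wells for full effect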
TRPC4 ctr inh 2 = mouse TRPC4 off-target activity of TRPC6 modulators, second screen | shares compounds with TRPC6 inhibitor | HEK293 TRPC4/mu-opioid, membrane potential dye fluorescence; stimulated with maximal-effect DAMGO | inhibition, % at 10 µM | hit rate 55% among 2,400 | AID 488928;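 active = drop in membrane potential signal beyond 5 SD of the control wells in both duplicate plates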;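 also: TRPC4 counter screen for TRPC6 hits run under conditions tuned for TRPC6 not TRPC4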
TRPC6 inh conf = mouse TRPC6 inhibitor confirmation; HEK293-TRPC6, membrane potential dye, ACh-evoked depolarization; shares compounds with TRPC6 inhibitor; AID 488960; hit rate 43% among 3,300; inhibition, % at 10 µM;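 active = fluorescence ratio falls more than 5 SD below the full-stimulation control mean, in both duplicate runs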;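 also: integrated fluorescence ratio of peak minus minimum over baseline after agonist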
TRPC6 act conf = confirmation of mouse TRPC6 activators; shares compounds with TRPC6 inhibitor; HEK293-TRPC6 membrane potential dye fluorescence, FDSS; activation, % at 10 µM; hit rate 11% among 2,800; AID 488961;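 active = ratio signal rise beyond 5 SD above unstimulated control wells' mean, seen in both duplicate runs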;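 also: plate controls were buffer EC0 wells for no effect and acetylcholine ECmax response for full effect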
* = called active by the depositor; i = inactive; . = not tested or not shown.

SMILES | TRPC4 act | Pemphigus Ab inh | TRPC4 block | TRPC6 inhibitor | TRPC6 act | TRPC4 potent | HEK293 MPD ctr-2 | HEK293 MPD ctr 2-2 | TRPC4 ctr mod | TRPC4 ctr inh 2 | TRPC6 inh conf | TRPC6 act conf | others
O=C(CSc1nnc(COc2ccc(Cl)cc2)o1)N1CCOCC1 | i | 98 | i | i | i | i | . | . | . | . | . | .
O=C(Nc1ccc(C(=O)Nc2ccccc2Cl)cc1)c1cccnc1 | i | 115 | i | i | i | i | . | . | . | . | . | .
CCN(c1ccc(NC(=O)c2ccc(Cl)nc2)cc1)C(C)C | i | 99 | i | -6.5* | i | i | i | i | i | i | i | i
CCCCN(CC)CCCNC(=O)c1cc2c(=O)[nH]c3ccccc3c2s1 | i | 101 | i | i | i | i | . | . | . | . | . | .
CSc1ccc(C(=O)C2CCCN(C(=O)Cc3nonc3C)C2)cc1 (configuration not stated) | i | 96 | i | i | i | i | . | . | . | . | . | .
O=C(O)COc1ccccc1Cc1ccccc1 | i | 101 | i | i | i | i | . | . | . | . | . | .
CCOc1ccc(CCNC(=O)C2CCCN(c3nnc(-n4cccc4)s3)C2)cc1OCC (configuration not stated) | i | 95 | i | -5.5* | i | i | i | i | i | i | i | i
O=C(O)c1ccc(N/N=C/C2=C(N3CCOCC3)C(=C\c3ccccc3)/CC2)cc1 | 51* | 89 | i | i | 22* | i | 856%* | i | 191%* | i | i | 350%*
Fc1cccc(CCN2CCNC[C@@H]2Cc2ccccc2)c1 | i | 107 | i | -5.4* | i | i | i | i | i | 39%* | i | i
COc1cc(Nc2c3ccccc3nc3ccccc23)cc(OC)c1OC | i | 120 | i | -7.1* | i | i | -132%* | i | -38%* | 60%* | i | i
CC1=NN(c2ccccc2)C(=O)C1 | i | 115 | i | i | i | i | . | . | . | . | . | .
